Measurements as given in ChEMBL document CHEMBL1122685, “Identification of an acridine photoaffinity probe for trypanocidal action” (1984).

Key:
Format in all cases: functional
Trypanosoma brucei [1] = test: Compound is evaluated for trypanocidal activity against Trypanosoma brucei, by exposing the parasites directly to compound prior to injection to mice at 10 E-4 M concentration in dark conditions
Method in brief: (§1)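 T. brucei EATRO 110 was separated from blood on DEAE-cellulose and washed in Tris-saline-glucose (TSG). Parasites at 5×10^6/mL in TSG were gently rotated 10 min with drug at the final concentration, kept dark under a red safelight until injection. Swiss mice, five per group, received 5×10^5 parasites ip in 0.1 mL. Read-out was mean days survival ±SD over 30 days, against untreated-parasite controls.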

Trypanosoma brucei [2] = test: Compound is evaluated for trypanocidal activity against Trypanosoma brucei, by exposing the parasites directly to compound prior to injection to mice at 10 E-5 M concentration (pre) in dark conditions
Method in brief: (§2)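 Drug was preirradiated 1 h with visible light, then added at the final concentration to T. brucei EATRO 110 (5×10^6/mL in TSG) and rotated 10 min. The parasites were then kept dark with a red safelight. Swiss mice, five per group, were injected ip with 0.1 mL holding 5×10^5 parasites. Mean days survival ±SD was scored over 30 days against untreated-parasite controls.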

Trypanosoma brucei [3] = test: Compound is evaluated for trypanocidal activity against Trypanosoma brucei, by exposing the parasites directly to compound prior to injection to mice at 10 E-6 M concentration in dark conditions; method in brief: as §1
Trypanosoma brucei [4] = test: Compound is evaluated for trypanocidal activity against Trypanosoma brucei, by exposing the parasites directly to compound prior to injection to mice at 10 E-5 M concentration in presence of light
Method in brief: (§3)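 DEAE-purified T. brucei EATRO 110 at 5×10^6/mL in TSG was mixed with drug at the final concentration by gentle rotation for 10 min. Samples were light-activated for 10 min under a 30W fluorescent lamp 4 cm above. 5×10^5 treated parasites in 0.1 mL were injected ip into Swiss mice, five per group. Survival was scored daily for 30 days and reported as mean days ±SD, with untreated controls.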

Trypanosoma brucei [5] = test: Compound is evaluated for trypanocidal activity against Trypanosoma brucei, by exposing the parasites directly to compound prior to injection to mice at 10 E-5 M concentration in dark conditions; method in brief: as §1
Trypanosoma brucei [6] = test: Compound is evaluated for trypanocidal activity against Trypanosoma brucei, by exposing the parasites directly to compound prior to injection to mice at 10 E-6 M concentration in presence of light; method in brief: as §3
Trypanosoma brucei [7] = test: Compound is evaluated for trypanocidal activity against Trypanosoma brucei, by exposing the parasites directly to compound prior to injection to mice at 10 E-4 M concentration in presence of light; method in brief: as §3
Trypanosoma brucei [8] = test: Compound is evaluated for trypanocidal activity against Trypanosoma brucei, by exposing the parasites directly to compound prior to injection to mice at 10 E-5 M concentration (pre) in presence of light
Method in brief: (§4)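 Compound was irradiated 1 h before contact with T. brucei EATRO 110 (5×10^6/mL in TSG, final drug concentration). After 10 min gentle rotation, the mixture was irradiated again for 10 min under a 30W fluorescent lamp at 4 cm. 5×10^5 parasites in 0.1 mL were given ip to five Swiss mice per group. Read-out was mean days survival ±SD over 30 days, with untreated controls.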

Trypanosoma brucei [9] = test: Compound is evaluated for trypanocidal activity against Trypanosoma brucei, by exposing the parasites directly to compound prior to injection to mice at 10 e-7 M concentration in dark; method in brief: as §1
Trypanosoma brucei [10] = test: Trypanocidal activity against Trypanosoma brucei, exposure of parasites to compound prior to injection into mice at 10 e-5 M concentration in dark conditions; method in brief: as §1
Trypanosoma brucei [11] = test: Trypanocidal activity against Trypanosoma brucei, exposure of parasites to compound prior to injection into mice at 10 e-6 M concentration in dark conditions; method in brief: as §1
Trypanosoma brucei [12] = test: Compound is evaluated for trypanocidal activity against Trypanosoma brucei, by exposing the parasites directly to compound prior to injection to mice at 10 E-5 M concentration in presence of lightin; method in brief: as §3
Trypanosoma brucei [13] = test: Compound is evaluated for trypanocidal activity against Trypanosoma brucei, by exposing the parasites directly to compound prior to injection to mice at 10 E-6 M concentration (pre) in dark conditions; method in brief: as §2
Trypanosoma brucei [14] = test: Compound is evaluated for trypanocidal activity against Trypanosoma brucei, by exposing the parasites directly to compound prior to injection to mice at 10 E-7 M concentration in presence of light; method in brief: as §3
Trypanosoma brucei [15] = test: Compound is evaluated for trypanocidal activity against Trypanosoma brucei, by exposing the parasites directly to compound prior to injection to mice at 10 E-6 M concentration (pre) in presence of light.; method in brief: as §4
Trypanosoma brucei [16] = test: Compound is evaluated for trypanocidal activity against Trypanosoma brucei, by exposing the parasites directly to compound prior to injection to mice at 10 E-7 M concentration in dark conditions; method in brief: as §1

Row | SMILES | Activity (Trypanosoma brucei [1]) | Activity (Trypanosoma brucei [2]) | Activity (Trypanosoma brucei [3]) | Activity (Trypanosoma brucei [4]) | Activity (Trypanosoma brucei [5]) | Activity (Trypanosoma brucei [6]) | Activity (Trypanosoma brucei [7]) | Activity (Trypanosoma brucei [8]) | Activity (Trypanosoma brucei [9]) | Activity (Trypanosoma brucei [10]) | Activity (Trypanosoma brucei [11]) | Activity (Trypanosoma brucei [12]) | Activity (Trypanosoma brucei [13]) | Activity (Trypanosoma brucei [14]) | Activity (Trypanosoma brucei [15]) | Activity (Trypanosoma brucei [16])
1 | Nc1ccc2cc3ccccc3nc2c1 | 6.9 | 6.7 | 4.9 | 30 | 6.6 | 5.7 | 30 | 30 |  |  |  |  |  |  |  | 
2 | N=C(N)c1ccc(/N=N/Nc2ccc(C(=N)N)cc2)cc1 [DIMINAZENE] |  |  |  |  |  |  |  |  | 5 | 19.2 | 10.8 |  |  |  |  | 
3 | Nc1ccc2cc3ccc(N)cc3nc2c1 [PROFLAVINE] | 30 |  | 5.5 |  | 12 | 30 | 30 |  |  |  |  | 30 | 7.2 | 8.1 | 20.6 | 6.3
